Laboratory results: ChEMBL document CHEMBL1155292, “Synthesis, analgesic and anti-inflammatory activities evaluation of some bi-, tri- and tetracyclic condensed pyrimidines” (Eur J Med Chem, 2009)

How the values were obtained:
Mus musculus [1] = assay: Analgesic activity in albino mouse assessed as decrease in acetic acid-induced writhing at 11.55 mg/kg, po administered 1 hr prior to acetic acid challenge relative to control; format: functional
Outline: (§1)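 Albino mice of either sex, 18–22 g, six per group. Test agents suspended in saline with a few drops of Tween 80 and given by oral stomach tube; controls handled identically without drug. After 1 h, 0.3 ml of 1% acetic acid ip. Writhing contractions counted for 30 min, starting 5 min after injection. % protection versus control mean; mean ± SEM; one-way ANOVA with post hoc test.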

Rattus norvegicus [2] = assay: Antiinflammatory activity in albino rat assessed as inhibition of carrageenan-induced paw edema at 0.029 mmol/kg, po after 3 hrs relative to control; format: functional
Outline: (§2)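 Adult albino rats of either sex, 120–150 g, six per group. Compounds at 0.029 mmol/kg suspended in saline with a few drops of Tween 80 and given by oral stomach tube. After 1 h, 0.1 ml of freshly prepared 1% carrageenan in saline injected subplantar into the right hind paw. Paw thickness measured at 1–4 h; % edema inhibition versus control; mean ± SEM; ANOVA.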

Rattus norvegicus [3] = assay: Antiinflammatory activity in albino rat assessed as inhibition of carrageenan-induced paw edema at 0.029 mmol/kg, po after 1 hr relative to control; format: functional; outline: as §2
Rattus norvegicus [4] = assay: Gastrointestinal toxicity in albino rat assessed as ulcerogenic index at 0.029 mmol/kg, po after 5 hrs; format: organism-based; conditions: in vivo
Outline: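 Adult albino rats of either sex (120–150 g), 6 per group, got the test compounds orally by stomach tube as a suspension in saline with a few drops of tween 80. They were the same rats used in the carrageenan paw-edema test. Stomachs were then opened along the great curvature and examined for lesions or bleeding. Ulceration was recorded as the number of rats with ulcers out of 6.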

Rattus norvegicus [5] = assay: Antiinflammatory activity in albino rat assessed as inhibition of carrageenan-induced paw edema at 0.029 mmol/kg, po after 4 hrs relative to indomethacin; format: functional
Outline: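 Rat carrageenan paw edema: oral 0.029 mmol/kg in saline/Tween 80, 1 h before subplantar 0.1 ml 1% carrageenan into the right hind paw; six rats per group. Potency is % inhibition of the test compound divided by % inhibition of indomethacin at 4 h.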

Rattus norvegicus [6] = assay: Antiinflammatory activity in albino rat assessed as inhibition of carrageenan-induced paw edema at 0.029 mmol/kg, po after 4 hrs relative to control; format: functional; outline: as §2
Rattus norvegicus [7] = assay: Antiinflammatory activity in albino rat assessed as inhibition of carrageenan-induced paw edema at 0.029 mmol/kg, po after 2 hrs relative to control; format: functional; outline: as §2
Mus musculus [8] = assay: Analgesic activity in albino mouse assessed as decrease in acetic acid-induced writhing at 12.87 mg/kg, po administered 1 hr prior to acetic acid challenge relative to control; format: functional; outline: as §1
Mus musculus [9] = assay: Analgesic activity in albino mouse assessed as decrease in acetic acid-induced writhing at 11.32 mg/kg, po administered 1 hr prior to acetic acid challenge relative to control; format: functional; outline: as §1
Mus musculus [10] = assay: Analgesic activity in albino mouse assessed as decrease in acetic acid-induced writhing at 1 mg/kg, po administered 1 hr prior to acetic acid challenge; format: functional; outline: as §1
Mus musculus [11] = assay: Analgesic activity in albino mouse assessed as decrease in acetic acid-induced writhing at 2 mg/kg, po administered 1 hr prior to acetic acid challenge; format: functional; outline: as §1
Mus musculus [12] = assay: Analgesic activity in albino mouse assessed as decrease in acetic acid-induced writhing at 4 mg/kg, po administered 1 hr prior to acetic acid challenge; format: functional; outline: as §1
Mus musculus [13] = assay: Analgesic activity in albino mouse assessed as decrease in acetic acid-induced writhing at 0.4 mg/kg, po administered 1 hr prior to acetic acid challenge; format: functional; outline: as §1
Mus musculus [14] = assay: Analgesic activity in po dosed albino mouse assessed as decrease in acetic acid-induced writhing administered 1 hr prior to acetic acid challenge; format: functional, organism-based; outline: as §1
Mus musculus [15] = assay: Analgesic activity in albino mouse assessed as decrease in acetic acid-induced writhing at 8 mg/kg, po administered 1 hr prior to acetic acid challenge; format: functional; outline: as §1
Mus musculus [16] = assay: Analgesic activity in albino mouse assessed as decrease in acetic acid-induced writhing at 11.96 mg/kg, po administered 1 hr prior to acetic acid challenge relative to control; format: functional; outline: as §1
Mus musculus [17] = assay: Analgesic activity in albino mouse assessed as decrease in acetic acid-induced writhing at 0.8 mg/kg, po administered 1 hr prior to acetic acid challenge; format: functional; outline: as §1
Mus musculus [18] = assay: Analgesic activity in albino mouse assessed as decrease in acetic acid-induced writhing at 13.81 mg/kg, po administered 1 hr prior to acetic acid challenge relative to control; format: functional; outline: as §1
Rattus norvegicus [19] = assay: Antiinflammatory activity in albino rat assessed as inhibition of carrageenan-induced paw edema at 10 mg/kg, po; format: functional
Outline: (§3)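 Rat carrageenan paw edema with oral dosing at 10, 15, 20 and 25 mg/kg, suspended in saline with Tween 80, 1 h before subplantar 0.1 ml 1% carrageenan into the right hind paw. % edema inhibition versus control at each dose; IC50 (mg/kg) derived from these four doses.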

Rattus norvegicus [20] = assay: Antiinflammatory activity in po dosed albino rat assessed as inhibition of carrageenan-induced paw edema; format: functional, organism-based
Outline: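 Adult albino rats of either sex, 120–150 g, groups of 6. Compound suspended in saline with a few drops of tween 80, given by oral stomach tube 1 h before subplantar injection of freshly prepared 1% carrageenan (0.1 ml) in saline into right hind paw. Paw thickness read at 1–4 h; % edema inhibition versus carrageenan control; mean ± SEM, one-way ANOVA with post hoc test.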

Rattus norvegicus [21] = assay: Antiinflammatory activity in albino rat assessed as inhibition of carrageenan-induced paw edema at 25 mg/kg, po; format: functional; outline: as §3
Mus musculus [22] = assay: Analgesic activity in albino mouse assessed as decrease in acetic acid-induced writhing at 11.52 mg/kg, po administered 1 hr prior to acetic acid challenge relative to control; format: functional; outline: as §1
Rattus norvegicus [23] = assay: Antiinflammatory activity in albino rat assessed as inhibition of carrageenan-induced paw edema at 15 mg/kg, po; format: functional; outline: as §3
Rattus norvegicus [24] = assay: Antiinflammatory activity in albino rat assessed as inhibition of carrageenan-induced paw edema at 20 mg/kg, po; format: functional; outline: as §3
Mus musculus [25] = assay: Analgesic activity in albino mouse assessed as decrease in acetic acid-induced writhing at 13.84 mg/kg, po administered 1 hr prior to acetic acid challenge relative to control; format: functional; outline: as §1
Mus musculus [26] = assay: Analgesic activity in albino mouse assessed as decrease in acetic acid-induced writhing at 12.04 mg/kg, po administered 1 hr prior to acetic acid challenge relative to control; format: functional; outline: as §1

Row | Structure (SMILES) | inhibition in vivo at 29 µmol/kg (Rattus norvegicus [2]) [%] | inhibition in vivo at 29 µmol/kg (Rattus norvegicus [3]) [%] | UI (Rattus norvegicus [4]) | relative potency at 29 µmol/kg (Rattus norvegicus [5]) | inhibition in vivo at 29 µmol/kg (Rattus norvegicus [6]) [%] | inhibition in vivo at 29 µmol/kg (Rattus norvegicus [7]) [%] | other results
1 | O=C1N(c2ccccc2)c2nc(-c3ccccc3)n3c(=O)[nH]nc3c2C2CCCN12 (centres undefined) | 17.3 | 10.1 | Non-toxic | 0.56 | 15.5 | 12.4 | inhibition in vivo at 11.55 mg/kg (Mus musculus [1]): 75.9%
2 | CCOC(=O)NNc1nc(-c2ccccc2)nc2c1C1CCCN1C(=O)N2c1ccccc1 (centres undefined) | 18 | 19.1 | – | 0.59 | 16.1 | 17.4 | inhibition in vivo at 12.87 mg/kg (Mus musculus [8]): 91.8%
3 | COc1ccc(C2NC(=O)C3=C(N2)N(c2ccccc2)C(=O)N2CCCC32)cc1 (centres undefined) | 13.7 | 6.72 | – | 0.68 | 18.6 | 6.64 | inhibition in vivo at 11.32 mg/kg (Mus musculus [9]): 84.4%
4 | O=C1CN2C(=NN1)C1=C(N=C2c2ccccc2)N(c2ccccc2)C(=O)N2CCCC12 (centres undefined) | 15.8 | 2.23 | Non-toxic | 0.77 | 21.1 | 7.44 | inhibition in vivo at 1 mg/kg (Mus musculus [10]): 76.6%; inhibition in vivo at 2 mg/kg (Mus musculus [11]): 82.4%; inhibition in vivo at 4 mg/kg (Mus musculus [12]): 86.1%; inhibition in vivo at 0.4 mg/kg (Mus musculus [13]): 43.1%; IC50 (Mus musculus [14]): 0.446 mg/kg; inhibition in vivo at 8 mg/kg (Mus musculus [15]): 88.8%; inhibition in vivo at 11.96 mg/kg (Mus musculus [16]): 91.8%; inhibition in vivo at 0.8 mg/kg (Mus musculus [17]): 63.3%
5 | O=C(NNc1nc(-c2ccccc2)nc2c1C1CCCN1C(=O)N2c1ccccc1)c1ccccc1 (centres undefined) | 27.4 | 35.9 | – | 0.93 | 25.5 | 28.9 | inhibition in vivo at 13.81 mg/kg (Mus musculus [18]): 71.8%
6 | O=C1CN=C2C3=C(N=C(c4ccccc4)N12)N(c1ccccc1)C(=O)N1CCCC31 (centres undefined) | 27.4 | 14.6 | Non-toxic | 1.06 | 29.2 | 22.3 | inhibition in vivo at 10 mg/kg (Rattus norvegicus [19]): 17%; IC50 (Rattus norvegicus [20]): 17.62 mg/kg; inhibition in vivo at 25 mg/kg (Rattus norvegicus [21]): 68.4%; inhibition in vivo at 11.52 mg/kg (Mus musculus [22]): 78.5%; inhibition in vivo at 15 mg/kg (Rattus norvegicus [23]): 40%; inhibition in vivo at 20 mg/kg (Rattus norvegicus [24]): 61.3%
7 | O=C(NNc1nc(-c2ccccc2)nc2c1C1CCCN1C(=O)N2c1ccccc1)c1cccnc1 (centres undefined) | 8.63 | 32.6 | – | 0.2 | 5.59 | 11.6 | inhibition in vivo at 13.84 mg/kg (Mus musculus [25]): 77.9%
8 | O=C1N(c2ccccc2)c2nc(-c3ccccc3)nc(N3CCCC3)c2C2CCCN12 (centres undefined) | 25.2 | 7.82 | Non-toxic | 0.56 | 15.5 | 26.5 | inhibition in vivo at 12.04 mg/kg (Mus musculus [26]): 95%
